{
  "source": "ChEMBL document CHEMBL1153564",
  "about": "(Antimicrob Agents Chemother, 2008)",
  "key": {"Nakaseomyces glabratus [1]": {"system": "Nakaseomyces glabratus", "test": "Antifungal activity against Candida glabrata 5376 infected in neutropenic ICR/Swiss mouse candidiasis model assessed as reduction of […] in kidney at 20 mg/kg, ip administered 2 hrs postinfection as single dose measured after 96 hrs post dosing by time-kill assay", "assay_type": "functional, organism-based", "set-up": "dose 20 mg/kg", "outline": "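Neutropenic mice were infected i.v. and 2 h later given a single i.p. dose (1.25, 5 or 20 mg/kg). Groups of three treated and three control mice were killed at intervals over 96 h, and kidney CFU were counted on SDA (limit 100 CFU/ml). The post-antifungal effect is t − c: the time for a 1 log10 CFU/kidney increase once serum levels fall below the MIC in treated mice, minus the same time in controls.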"}, "Candida tropicalis": {"system": "Candida tropicalis", "test": "Antifungal activity against Candida tropicalis 98-234 assessed as partial growth inhibition after 24 hrs by CLSI end point method", "assay_type": "functional", "details": "98-234, 24 h"}, "Nakaseomyces glabratus [2]": {"system": "Nakaseomyces glabratus", "test": "Antifungal activity against Candida glabrata 33616 assessed as complete growth inhibition after 24 hrs by CLSI end point method", "assay_type": "functional", "details": "Nakaseomyces glabratus, 33616, 24 h", "outline": "(§1)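 Two end points were read against the drug-free control well: partial growth inhibition (the CLSI end point) and complete inhibition. Run in duplicate on four separate occasions; the value is the mean. Drug stock was made in DMSO and diluted in 0.9% NaCl.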"}, "[3]": {"test": "AUC (0 to infinity) in serum of neutropenic ICR/Swiss mouse candidiasis model at 80 mg/kg, ip by reverse-phase high-pressure liquid chromatography", "assay_type": "ADME, organism-based", "set-up": "time infinity, dose 80 mg/kg, route intraperitoneal", "outline": "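Single ip dose in 0.2 ml to infected neutropenic mice. Serum from groups of three isoflurane-anaesthetised mice at 1, 4, 8, 12, 24 and 48 h, stored −80°C. Drug measured by reverse-phase HPLC with fluorescence detection against loratadine internal standard (calibration 10–50,000 ng/ml). Noncompartmental analysis; AUC by trapezoidal rule.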"}, "Candida albicans [4]": {"system": "Candida albicans", "test": "Antifungal activity against Candida albicans K-1 infected in neutropenic ICR/Swiss mouse candidiasis model assessed as dose required for 1-log10 reduction in […] per kidney administered intraperitoneally once every 96 hrs measured per 96 hrs", "assay_type": "functional", "outline": "(§2)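 Neutropenic mice were infected iv with C. albicans K-1 2 h before therapy. Total doses of 1.25, 5, 20, 80 and 320 mg/kg/96 h were split into 1, 2, 4 or 6 ip doses (q96h, q48h, q24h, q16h), three mice per regimen. Effect is the log10 CFU/kidney relative to untreated controls at 96 h. Static and 1-log doses were taken from a Hill model fit.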"}, "Nakaseomyces glabratus [5]": {"system": "Nakaseomyces glabratus", "test": "Antifungal activity against Candida glabrata 5376 infected in neutropenic ICR/Swiss mouse candidiasis model assessed as dose required for 1-log10 reduction in […] per kidney administered intraperitoneally once every 96 hrs measured per 96 hrs", "assay_type": "functional", "outline": "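Neutropenic ICR/Swiss mice infected i.v. with the strain; therapy began 2 h later. Total doses of 1.25–320 mg/kg/96 h were given i.p. as 1, 2, 4 or 6 doses (q96h, q48h, q24h, q16h), three mice per regimen. Kidney CFU were counted after 4 days. Effect is the change from untreated controls at the end of therapy.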"}, "Candida albicans [6]": {"system": "Candida albicans", "test": "Antifungal activity against Candida albicans K-1 infected in neutropenic ICR/Swiss mouse candidiasis model assessed as reduction of […] in kidney at 5 mg/kg, ip administered 2 hrs postinfection as single dose measured within 1 to 4 hrs post dosing by time-kill assay", "assay_type": "functional, organism-based", "set-up": "dose 5 mg/kg", "outline": "(§3)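 Single ip dose (20, 5 or 1.25 mg/kg) given 2 h after iv infection of neutropenic mice with K-1. Three treated and three control mice were sampled at intervals over 96 h for kidney CFU. PAFE is the time for treated burden to rise 1 log10 after serum levels fall below MIC, minus the same time in controls. Free drug was taken as 1%.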"}, "Nakaseomyces glabratus [7]": {"system": "Nakaseomyces glabratus", "test": "Antifungal activity against Candida glabrata 5376 infected in neutropenic ICR/Swiss mouse candidiasis model assessed as dose required to maintain […] of 3.71 +/- 0.21 log10CFU per kidney administered intraperitoneally every 48 hrs up to 4 days measured per 96 hrs"}, "Nakaseomyces glabratus [8]": {"system": "Nakaseomyces glabratus", "test": "Antifungal activity against Candida glabrata 5376 infected in neutropenic ICR/Swiss mouse candidiasis model assessed as reduction of […] in kidney at 1.25 mg/kg, ip administered 2 hrs postinfection as single dose measured after 96 hrs post dosing by time-kill assay", "assay_type": "functional, organism-based", "set-up": "dose 1.25 mg/kg", "outline": "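Neutropenic mice given a single ip dose (1.25, 5 or 20 mg/kg) 2 h after tail-vein infection. Kidneys from 3 mice per time point collected nine times over 96 h. Homogenates serially diluted 1:10 and plated on SDA, 24 h at 35°C. Detection limit 100 CFU/ml.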"}, "Candida albicans [9]": {"system": "Candida albicans", "test": "Antifungal activity against Candida albicans K-1 infected in neutropenic ICR/Swiss mouse candidiasis model assessed as suppression of fungal regrowth at 20 mg/kg, ip administered 2 hrs postinfection as single dose by time-kill assay", "assay_type": "functional, organism-based", "set-up": "dose 20 mg/kg", "outline": "as §3"}, "[10]": {"test": "Elimination half life in serum of neutropenic ICR/Swiss mouse candidiasis model at 80 mg/kg, ip by reverse-phase high-pressure liquid chromatography", "assay_type": "ADME, organism-based", "set-up": "dose 80 mg/kg, route intraperitoneal", "details": "read-out: beta t1/2 (converted)", "outline": "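Infected neutropenic ICR/Swiss mice given single ip doses (5, 20 or 80 mg/kg; 0.2 ml); serum from three isoflurane-anaesthetised mice at 1, 4, 8, 12, 24 and 48 h, stored at −80°C, assayed by reverse-phase HPLC with fluorescence detection, loratadine internal standard, linear 10–50,000 ng/ml. Noncompartmental analysis; half-life by nonlinear least squares.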"}, "Nakaseomyces glabratus [11]": {"system": "Nakaseomyces glabratus", "test": "Antifungal activity against Candida glabrata 513 infected in neutropenic ICR/Swiss mouse candidiasis model assessed as dose required for 1-log10 reduction in […] per kidney administered intraperitoneally every 24 hrs up to 4 days measured per 24 hrs", "assay_type": "functional", "outline": "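Neutropenic mouse disseminated candidiasis, with i.p. therapy starting 2 h after i.v. infection. Five total doses of 0.078–20 mg/kg/24 h were given q24h for 4 days, three mice per dose. Kidney CFU were counted at the end and compared with untreated controls. The dose giving a 1 log10 CFU/kidney reduction was derived from the sigmoid Hill dose–effect model.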"}, "Nakaseomyces glabratus [12]": {"system": "Nakaseomyces glabratus", "test": "Antifungal activity against Candida glabrata 5376 assessed as complete growth inhibition after 24 hrs by CLSI end point method", "assay_type": "functional", "details": "Nakaseomyces glabratus, 5376, 24 h", "outline": "as §1"}, "Candida albicans [13]": {"system": "Candida albicans", "test": "Antifungal activity against Candida albicans K-1 infected in neutropenic ICR/Swiss mouse candidiasis model assessed as reduction of […] in kidney at 20 mg/kg, ip administered 2 hrs postinfection as single dose measured within 1 to 4 hrs post dosing by time-kill assay", "assay_type": "functional, organism-based", "set-up": "dose 20 mg/kg", "outline": "as §3"}, "Candida albicans [14]": {"system": "Candida albicans", "test": "Antifungal activity against Candida albicans K-1 infected in neutropenic ICR/Swiss mouse candidiasis model assessed as […] burden per kidney administered intraperitoneally every 24 hrs up to 4 days measured per 96 hrs", "assay_type": "functional", "details": "K-1, Kidney, ip", "outline": "as §2"}, "Candida albicans [15]": {"system": "Candida albicans", "test": "Antifungal activity against Candida albicans 98-210 infected in neutropenic ICR/Swiss mouse candidiasis model assessed as dose required for 1-log10 reduction in […] per kidney administered intraperitoneally every 24 hrs up to 4 days measured per 24 hrs", "assay_type": "functional", "outline": "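Neutropenic mice (cyclophosphamide sc on days −4, −1 and +2) were infected iv 2 h before therapy. Five total doses from 0.078 to 20 mg/kg/24 h were given ip q24h for 4 days, three mice per regimen. Kidney CFU were measured at the end of therapy. Static and 1-log-kill doses were derived from a Hill sigmoid dose-effect fit.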"}, "Nakaseomyces glabratus [16]": {"system": "Nakaseomyces glabratus", "test": "Antifungal activity against Candida glabrata 33609 infected in neutropenic ICR/Swiss mouse candidiasis model assessed as dose required to maintain […] of 1.83 +/- 0.54 log10CFU per kidney administered intraperitoneally every 24 hrs up to 4 days measured per 24 hrs", "assay_type": "functional"}},
  "note": "Active and inactive are the calls of the source. The rule behind the calls is not given here. Starred links: 1 amine or outer side, 2 acyl side, 3 side chain; linkers in the order of their positions; H or OH if unused. Positions of bridges follow the written chain, without caps; N, C: chain ends. Non-standard residues stand in square brackets, D forms with d. Residues, ends and D or L forms follow the SMILES beside them. *: point of attachment. pTerphenylCO(4''-OnC5H11) = CCCCCOc1ccc(-c2ccc(-c3ccc(C(=O)*)cc3)cc2)cc1; Orn(4R-OH,5R-OH) = O=C([C@H](C[C@@H](O)[C@@H](O)N[*:3])N[*:1])[*:2]; hTyr(3S-OH,4S-OH) = N[C@H](C(=O)O)[C@H](O)[C@@H](O)c1ccc(O)cc1; Pro(3S-OH,4S-Me) = C[C@H]1CN[C@H](C(=O)O)[C@H]1O; Hyp = O=C(O)[C@@H]1C[C@@H](O)CN1",
  "data": [
    {"smiles": "CCCCCOc1ccc(-c2ccc(-c3ccc(C(=O)N[C@H]4C[C@@H](O)[C@@H](O)NC(=O)[C@@H]5[C@@H](O)[C@@H](C)CN5C(=O)[C@H]([C@@H](C)O)NC(=O)[C@H]([C@H](O)[C@@H](O)c5ccc(O)cc5)NC(=O)[C@@H]5C[C@@H](O)CN5C(=O)[C@H]([C@@H](C)O)NC4=O)cc3)cc2)cc1", "note": "[ANIDULAFUNGIN] ({pTerphenylCO(4''-OnC5H11)}-[Orn(4R-OH,5R-OH)]T[Hyp][hTyr(3S-OH,4S-OH)]T[Pro(3S-OH,4S-Me)]; lactam 1-C)", "values": [
      {"measurement": "Activity", "setting": "Nakaseomyces glabratus [1]", "value": "Active"},
      {"measurement": "MIC", "setting": "Candida tropicalis", "value": 0.015, "unit": "µg/mL"},
      {"measurement": "MIC", "setting": "Nakaseomyces glabratus [2]", "value": 2, "unit": "µg/mL"},
      {"measurement": "AUC(0-inf)", "setting": "[3]", "value": 1980, "unit": "µg·h/mL"},
      {"measurement": "Activity", "setting": "Candida albicans [4]", "value": 4.97, "unit": "mg/kg"},
      {"measurement": "Activity", "setting": "Nakaseomyces glabratus [5]", "value": 16.6, "unit": "mg/kg"},
      {"measurement": "Activity", "setting": "Candida albicans [6]", "value": "Active"},
      {"measurement": "Activity", "setting": "Nakaseomyces glabratus [7]", "value": 15.3, "unit": "mg/kg"},
      {"measurement": "Activity", "setting": "Nakaseomyces glabratus [8]", "value": "Active"},
      {"measurement": "Activity", "setting": "Candida albicans [9]", "value": "Active"},
      {"measurement": "half-life", "setting": "[10]", "value": 24, "unit": "h"},
      {"measurement": "Activity", "setting": "Nakaseomyces glabratus [11]", "value": 4.13, "unit": "mg/kg"},
      {"measurement": "MIC", "setting": "Nakaseomyces glabratus [12]", "value": 0.06, "unit": "µg/mL"},
      {"measurement": "Activity", "setting": "Candida albicans [13]", "value": "Active"},
      {"measurement": "ED50", "setting": "Candida albicans [14]", "value": 3.5, "unit": "mg/kg"},
      {"measurement": "Activity", "setting": "Candida albicans [15]", "value": 13, "unit": "mg/kg"},
      {"measurement": "Activity", "setting": "Nakaseomyces glabratus [16]", "value": 2, "unit": "mg/kg"}
    ]}
  ]
}
